From the M2OR odorant receptor database

Columns and labels:
Details in all cases: stereoisomer not certain
OR1A2 A108G K109N S155N = test system: OR1A2 A108G K109N S155N
Method in brief: (§1)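 Each entry records the cell line, G-protein, co-transfected protein and tags used. Methods varied with the source, often transient luciferase assays in mammalian cell lines. A receptor–molecule pair is called responsive (active) if the original authors judged its signal statistically different from baseline and non-responsive (inactive) otherwise.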

[1] = test system: OR1A2 A108G K109N T154A S155N
Method in brief: as §1

OR1A2 A108G K109N T154A = test system: OR1A2 A108G K109N T154A
Method in brief: as §1

OR1A2 A108G K109N = test system: OR1A2 A108G K109N
Method in brief: as §1

OR1A2 A108G T154A S155N = test system: OR1A2 A108G T154A S155N
Method in brief: as §1

OR1A2 A108G = test system: OR1A2 A108G
OR1A2 A108G, sequence (as listed by the source, stated change not applied): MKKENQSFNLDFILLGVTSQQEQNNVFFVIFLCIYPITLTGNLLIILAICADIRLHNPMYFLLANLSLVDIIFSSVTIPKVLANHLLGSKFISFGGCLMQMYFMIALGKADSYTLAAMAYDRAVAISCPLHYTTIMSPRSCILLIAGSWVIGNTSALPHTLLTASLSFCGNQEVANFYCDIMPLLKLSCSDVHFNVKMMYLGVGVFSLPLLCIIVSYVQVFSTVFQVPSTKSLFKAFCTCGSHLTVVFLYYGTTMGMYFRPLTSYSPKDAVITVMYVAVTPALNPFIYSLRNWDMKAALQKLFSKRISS
Method in brief: as §1

OR1A2 K109N T154A S155N = test system: OR1A2 K109N T154A S155N
Method in brief: as §1

OR1A2 K109N = test system: OR1A2 K109N
OR1A2 K109N, sequence (as listed by the source, stated change not applied): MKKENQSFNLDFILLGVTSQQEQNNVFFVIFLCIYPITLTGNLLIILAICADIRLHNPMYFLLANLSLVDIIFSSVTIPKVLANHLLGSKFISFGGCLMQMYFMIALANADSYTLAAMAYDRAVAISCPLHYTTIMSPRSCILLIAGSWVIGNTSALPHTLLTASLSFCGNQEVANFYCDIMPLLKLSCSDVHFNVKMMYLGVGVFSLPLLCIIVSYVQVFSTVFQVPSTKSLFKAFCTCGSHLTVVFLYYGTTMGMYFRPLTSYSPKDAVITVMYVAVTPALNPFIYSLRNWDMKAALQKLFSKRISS
Method in brief: as §1

Measured: odorant receptor agonist call

CC(C)=CCCC(C)CCO (stereo not drawn)
active: all assays above
